Laboratory results taken from ChEMBL document CHEMBL1135498, “Pyrazole urea-based inhibitors of p38 MAP kinase: from lead compound to clinical candidate” (J Med Chem, 2002).
Each block holds one molecule with its values, some of them ahead of it. The source made the active and inactive calls. The rule behind the calls is not given here.

What was measured:
Mus musculus [1] = test: In vivo inhibition of LPS-stimulated TNF-alpha in mouse at 100 mg/kg peroral dose; NS = Not significant.; assay type: functional, organism-based; set-up: dose 100 mg/kg
In short: (§1)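 Female Balb/c mice (~20 g) received compound or vehicle orally in cremophor about 30 min before an i.v. challenge of E. coli 0111:B4 LPS (1.0 μg/mouse) plus D-gal (50 mg/kg) in pyrogen-free saline. One hour after challenge, the mice were bled by cardiac puncture. Serum TNF-α was measured by ELISA in duplicate, and compound levels by HPLC.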

[2] = Plasma level of compound was measured after 90 min post dose in mouse.; assay type: ADME, organism-based; conditions: read-out: Plasma level; in short: as §1
[3] = Bioavailability was measured after oral dosing at 10 mg/kg in female BALB/c mice(100% PEG400); assay type: ADME, organism-based; conditions: mouse, in vivo, read-out: Bioavailabiility
[4] = Bioavailability was measured after oral dosing at 10 mg/kg in male cynomolgus monkey (100% PEG400); assay type: ADME, organism-based, Macaca fascicularis; conditions: in vivo, read-out: Bioavailabiility
[5] = Half life was measured after intravenous dosing at 1 mg/kg in female BALB/c mice(70% PEG400); assay type: ADME, organism-based; set-up: dose 1 mg/kg, route intravenous; conditions: mouse, in vivo
[6] = Vss was measured after intravenous dosing at 1 mg/kg in female BALB/c mice(70% PEG400); assay type: ADME, organism-based; set-up: dose 1 mg/kg, route intravenous; conditions: mouse, in vivo, read-out: Vss
[7] = Vss was measured after intravenous dosing at 1 mg/kg in male cynomolgus monkey (70% PEG400); assay type: ADME, organism-based, Macaca fascicularis; set-up: dose 1 mg/kg, route intravenous; conditions: in vivo, read-out: Vss
[8] = Maximum plasma conc. was measured after oral dosing at 10 mg/kg in female BALB/c mice(100% PEG400); assay type: ADME, organism-based; set-up: dose 10 mg/kg, route oral; conditions: mouse
[9] = Half-life was measured after intravenous dosing at 1 mg/kg in male cynomolgus monkey (70% PEG400); assay type: ADME, organism-based, Macaca fascicularis; set-up: dose 1 mg/kg, route intravenous; conditions: in vivo
[10] = Maximum conc. (Cmax) was measured after oral dosing at 10 mg/kg in male cynomolgus monkey (100% PEG400); assay type: ADME, organism-based, Macaca fascicularis; set-up: dose 10 mg/kg, route oral; conditions: in vivo
[11] = Maximum time (Tmax) was measured after oral dosing at 10 mg/kg in female BALB/c mice(100% PEG400); assay type: ADME, organism-based; set-up: dose 10 mg/kg, route oral; conditions: mouse, in vivo
[12] = Maximum time (Tmax) was measured after oral dosing at 10 mg/kg in male cynomolgus monkey (100% PEG400); assay type: ADME, organism-based, Macaca fascicularis; set-up: dose 10 mg/kg, route oral; conditions: in vivo
[13] = Plasma clearance (CL) was measured after intravenous dosing at 1 mg/kg in female BALB/c mice(70% PEG400); assay type: ADME, organism-based; set-up: dose 1 mg/kg, route intravenous; conditions: mouse
[14] = Plasma clearance was measured after intravenous dosing at 1 mg/kg in male cynomolgus monkey (70% PEG400); assay type: ADME, organism-based, Macaca fascicularis; set-up: dose 1 mg/kg, route intravenous
[15] = target: Receptor tyrosine-protein kinase erbB-2 (Homo sapiens, UniProt P04626); test: Selectivity against HER2 kinase
[16] = Selectivity against Protein kinase C alpha, Protein kinase C beta, Protein kinase C gamma
[17] = target: cAMP-dependent protein kinase (PKA) (Homo sapiens, UniProt P22694+P17612+P22612); test: Selectivity against Protein kinase A (PKA); assay type: protein assay
Mus musculus [18] = test: In vivo inhibition of LPS-stimulated TNF-alpha in mouse at 100 mg/kg peroral dose; assay type: functional; conditions: route oral
In short: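 Female Balb/c mice (~20 g) dosed orally in cremophor ~30 min before iv LPS (E. coli 0111:B4, 1.0 μg/mouse) plus D-gal (50 mg/kg) in pyrogen-free saline. Blood taken by cardiac puncture 1 h after challenge; serum TNF-α by ELISA in duplicate; serum compound levels by HPLC.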

[19] = Plasma level of compound was measured after 90 min post dose in mouse; assay type: ADME, organism-based; conditions: read-out: Plasma level; in short: as §1
MAP kinase p38 = MAP kinase p38 (Homo sapiens, UniProt O15264+Q15759+Q16539+P53778); test: Binding affinity against human Mitogen-activated protein kinase p38; assay type: protein assay
In short: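 Inhibitor at two concentrations (typically 1 and 0.1 μM, verified by HPLC); 60 min room temperature; excitation 332 nm, emission 420 nm. Duplicates; all points fit to equilibrium binding equation for Kd.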

Sequence of Receptor tyrosine-protein kinase erbB-2 (P04626 whole entry): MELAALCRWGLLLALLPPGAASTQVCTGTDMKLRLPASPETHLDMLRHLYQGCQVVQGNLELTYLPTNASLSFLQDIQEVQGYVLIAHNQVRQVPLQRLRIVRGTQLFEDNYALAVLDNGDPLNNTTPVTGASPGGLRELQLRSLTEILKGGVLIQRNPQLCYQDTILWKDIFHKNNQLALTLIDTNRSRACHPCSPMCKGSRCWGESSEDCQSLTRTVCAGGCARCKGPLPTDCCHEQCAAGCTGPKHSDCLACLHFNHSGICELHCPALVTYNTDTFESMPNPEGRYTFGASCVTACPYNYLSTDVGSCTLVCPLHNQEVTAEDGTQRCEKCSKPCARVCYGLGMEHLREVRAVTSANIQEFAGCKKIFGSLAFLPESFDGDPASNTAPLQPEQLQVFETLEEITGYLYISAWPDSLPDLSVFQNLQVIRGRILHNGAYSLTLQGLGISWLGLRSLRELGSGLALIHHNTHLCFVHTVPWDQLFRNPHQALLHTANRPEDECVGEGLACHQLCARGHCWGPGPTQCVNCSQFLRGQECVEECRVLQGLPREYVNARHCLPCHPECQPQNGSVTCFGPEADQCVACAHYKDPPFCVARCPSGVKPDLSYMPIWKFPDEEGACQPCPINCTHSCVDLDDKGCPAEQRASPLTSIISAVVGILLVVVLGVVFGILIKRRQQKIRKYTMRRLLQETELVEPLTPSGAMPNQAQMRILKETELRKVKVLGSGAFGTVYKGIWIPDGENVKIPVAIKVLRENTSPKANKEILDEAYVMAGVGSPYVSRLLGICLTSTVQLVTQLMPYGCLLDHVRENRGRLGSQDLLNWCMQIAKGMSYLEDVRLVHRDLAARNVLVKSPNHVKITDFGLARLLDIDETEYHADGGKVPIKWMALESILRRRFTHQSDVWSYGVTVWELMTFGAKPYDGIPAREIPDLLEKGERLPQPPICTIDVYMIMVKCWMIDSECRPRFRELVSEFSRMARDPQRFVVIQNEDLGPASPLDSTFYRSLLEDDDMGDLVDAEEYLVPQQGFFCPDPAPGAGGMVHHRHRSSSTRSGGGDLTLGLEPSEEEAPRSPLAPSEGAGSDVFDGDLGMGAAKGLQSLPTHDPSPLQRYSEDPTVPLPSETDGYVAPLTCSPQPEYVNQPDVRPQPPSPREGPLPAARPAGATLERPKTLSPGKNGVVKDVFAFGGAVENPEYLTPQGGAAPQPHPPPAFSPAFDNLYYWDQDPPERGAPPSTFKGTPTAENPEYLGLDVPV

Structure (SMILES): CC(C)(C)c1cc(NC(=O)Nc2ccccc2)n(-c2ccccc2)n1
NS (Mus musculus [1]): inactive
concentration at 1.5 h [2]: 100 ng/mL

Structure (SMILES): Cc1ccc(-n2nc(C(C)(C)C)cc2NC(=O)Nc2ccccc2F)cc1
inhibition in vivo at 100 mg/kg (Mus musculus [18]): 90%
concentration at 1.5 h [2]: 51000 ng/mL

Structure (SMILES): Cc1ccc(-n2nc(C(C)(C)C)cc2NC(=O)Nc2ccccc2)cc1
inhibition in vivo at 100 mg/kg (Mus musculus [18]): 67%
concentration at 1.5 h [19]: 11000 ng/mL

The next lines start with the values.

bioavailability [3]: 23%
bioavailability [4]: 80%
half-life [5]: 2.6 h
Vd [6]: 0.07 L/kg
Vd [7]: 1.9 L/kg
Cmax [8]: 27000 ng/mL
half-life [9]: 1.6 h
Cmax [10]: 1700 ng/mL
Tmax [11]: 1 h
Tmax [12]: 3 h
clearance [13]: 0.33 mL/min/kg
clearance [14]: 14.4 mL/min/kg
IC50 [15]: > 20 µM
IC50 [16]: > 20 µM
IC50 [17]: > 20 µM
Structure (SMILES): Cc1ccc(-n2nc(C(C)(C)C)cc2NC(=O)Nc2ccc(OCCN3CCOCC3)c3ccccc23)cc1 [DORAMAPIMOD]

Kd (MAP kinase p38): 0.001 µM
Structure (SMILES): Cc1ccc(-n2nc(C(C)(C)C)cc2NC(=O)Nc2cccc3ccccc23)cc1
